Data: ChEMBL document CHEMBL1671814, “Discovery of a 3-pyridylacetic acid derivative (TAK-100) as a potent, selective and orally active dipeptidyl peptidase IV (DPP-4) inhibitor” (J Med Chem, 2011)
Active and inactive are the calls of the source. The calls are words filed in the database; no cut-off is given here.

Tests used:
Dipeptidyl peptidase 2 = Dipeptidyl peptidase 2 (Rattus norvegicus, UniProt Q9EPB1); assay: Inhibition of rat kidney DPP2 after 60 mins
Summary of the method: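 Rat kidney DPP-2, partially purified, preincubated with compound (DMSO) for 20 min at room temperature in […] buffer pH 5.5. Reaction started with H-Lys-Ala-pNA, added at 1 mmol/L, and run 60 min at 37 °C. A405 read at start and end against substrate-only and no-compound wells. IC50 from concentration-response curves, mean with 95% CI (n = 3).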

Dipeptidyl peptidase 8 = Dipeptidyl peptidase 8 (Homo sapiens, UniProt Q6V1X1); assay: Inhibition of FLAG-tagged human DPP8 expressed in human 293F cells after 90 mins; format: cell-based
Sequence of Dipeptidyl peptidase 8 (Q6V1X1 whole entry): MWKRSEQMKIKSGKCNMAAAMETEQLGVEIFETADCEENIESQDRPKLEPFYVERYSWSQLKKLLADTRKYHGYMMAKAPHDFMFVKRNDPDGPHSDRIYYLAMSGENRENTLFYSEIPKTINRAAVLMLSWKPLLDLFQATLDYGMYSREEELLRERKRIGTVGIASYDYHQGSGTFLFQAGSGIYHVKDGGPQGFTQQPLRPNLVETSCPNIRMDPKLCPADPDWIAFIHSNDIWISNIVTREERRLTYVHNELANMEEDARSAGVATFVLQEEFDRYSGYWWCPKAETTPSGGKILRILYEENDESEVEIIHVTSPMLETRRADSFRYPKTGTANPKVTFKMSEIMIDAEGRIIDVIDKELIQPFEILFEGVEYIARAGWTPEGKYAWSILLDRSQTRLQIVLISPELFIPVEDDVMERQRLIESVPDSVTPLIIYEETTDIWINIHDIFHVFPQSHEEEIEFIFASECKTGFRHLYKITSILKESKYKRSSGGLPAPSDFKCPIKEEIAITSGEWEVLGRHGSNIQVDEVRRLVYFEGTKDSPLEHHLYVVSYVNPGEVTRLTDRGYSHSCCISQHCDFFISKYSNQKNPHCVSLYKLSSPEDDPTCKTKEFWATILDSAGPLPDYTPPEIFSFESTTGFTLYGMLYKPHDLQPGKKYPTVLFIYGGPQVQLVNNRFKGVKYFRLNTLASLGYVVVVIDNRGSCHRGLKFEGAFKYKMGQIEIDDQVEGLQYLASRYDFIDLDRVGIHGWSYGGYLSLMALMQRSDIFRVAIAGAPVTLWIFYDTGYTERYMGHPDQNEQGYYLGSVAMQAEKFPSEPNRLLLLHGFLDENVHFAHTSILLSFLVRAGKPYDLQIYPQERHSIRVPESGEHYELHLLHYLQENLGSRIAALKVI

Dipeptidyl peptidase 9 = Dipeptidyl peptidase 9 (Homo sapiens, UniProt Q86TI2); assay: Inhibition of FLAG-tagged human DPP9 expressed in human 293F cells after 90 mins; format: cell-based
Sequence of Dipeptidyl peptidase 9 (Q86TI2 whole entry): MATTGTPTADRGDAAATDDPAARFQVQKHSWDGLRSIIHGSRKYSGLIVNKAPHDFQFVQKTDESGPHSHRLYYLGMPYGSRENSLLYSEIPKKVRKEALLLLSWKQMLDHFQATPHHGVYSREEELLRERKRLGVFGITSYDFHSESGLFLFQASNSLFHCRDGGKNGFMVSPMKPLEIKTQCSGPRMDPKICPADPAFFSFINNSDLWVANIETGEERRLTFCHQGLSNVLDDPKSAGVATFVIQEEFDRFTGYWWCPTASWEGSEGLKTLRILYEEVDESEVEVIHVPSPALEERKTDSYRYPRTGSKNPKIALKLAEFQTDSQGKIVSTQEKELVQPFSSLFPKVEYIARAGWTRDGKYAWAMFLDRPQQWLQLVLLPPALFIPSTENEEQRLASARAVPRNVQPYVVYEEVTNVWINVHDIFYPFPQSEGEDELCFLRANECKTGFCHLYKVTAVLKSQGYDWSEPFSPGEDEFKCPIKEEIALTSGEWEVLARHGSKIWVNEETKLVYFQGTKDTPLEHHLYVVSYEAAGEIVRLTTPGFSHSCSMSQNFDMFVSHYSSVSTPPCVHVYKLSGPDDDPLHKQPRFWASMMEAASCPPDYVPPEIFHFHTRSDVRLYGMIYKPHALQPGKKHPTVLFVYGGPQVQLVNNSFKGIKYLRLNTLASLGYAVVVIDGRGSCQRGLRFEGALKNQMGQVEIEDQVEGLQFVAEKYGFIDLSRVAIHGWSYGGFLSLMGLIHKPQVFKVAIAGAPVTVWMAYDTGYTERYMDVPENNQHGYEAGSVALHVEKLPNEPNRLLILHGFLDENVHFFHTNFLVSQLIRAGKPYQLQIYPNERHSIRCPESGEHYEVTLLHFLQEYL

[1] = Half life in rat at 1 mg/kg, po; format: ADME, organism-based; set-up: dose 1 mg/kg, route oral; conditions: in vivo
Summary of the method: (§1)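 Single doses to rats (n = 3) and dogs (n = 4), intravenous 0.1 mg/kg and oral 1.0 mg/kg. Plasma obtained from serial blood samples and deproteinized with acetonitrile containing an internal standard. Supernatant diluted with 0.01 mol/L ammonium acetate. Drug quantified by LC/MS/MS. Values given as mean ± deviation.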

[2] = Half life in dog at 1 mg/kg, po; format: ADME, organism-based, Canis lupus familiaris; set-up: dose 1 mg/kg, route oral; conditions: in vivo; summary of the method: as §1
[3] = Bioavailability in rat at 0.1 mg/kg, iv and 1 mg/kg, po; format: ADME, organism-based; conditions: in vivo; summary of the method: as §1
[4] = Bioavailability in dog at 0.1 mg/kg, iv and 1 mg/kg, po; format: ADME, organism-based, Canis lupus familiaris; conditions: in vivo; summary of the method: as §1
[5] = Metabolic stability in rat liver microsomes assessed as compound remaining at 1 uM after 20 mins relative to basal level; format: ADME, Microsome; conditions: read-out: Stability
Summary of the method: (§2)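 Rat, dog or human hepatic microsomes ([…] final) mixed on ice with 1 μmol/L compound. Reaction started with NADPH and run 20 min at 37 °C, then stopped with ice-cold acetonitrile. Zero-time controls stopped before compound addition. Supernatant analysed by HPLC-UV. Result given as % remaining.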

[6] = Metabolic stability in dog liver microsomes assessed as compound remaining at 1 uM after 20 mins relative to basal level; format: ADME, Canis lupus familiaris, Microsome; conditions: read-out: Stability; summary of the method: as §2
[7] = Metabolic stability in human liver microsomes assessed as compound remaining at 1 uM after 20 mins relative to basal level; format: ADME, Microsome; conditions: read-out: Stability; summary of the method: as §2
[8] = Solubility of the compound at pH 1.2 after 2 hrs; format: physicochemical; conditions: buffer
Summary of the method: (§3)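 Thermodynamic solubility in Japanese Pharmacopoeia 15th ed. first fluid (pH 1.2) or second fluid (pH 6.8), incubated 2 h at 37 °C. Precipitate removed by filtration and filtrate quantified by HPLC.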

[9] = Solubility of the compound at pH 6.8 after 2 hrs; format: physicochemical; conditions: buffer; summary of the method: as §3
Rattus norvegicus = assay: Antidiabetic activity in po dosed fatty Wistar rat assessed as reduction of blood glucose excursion administered 60 mins before glucose challenge by oral glucose tolerance test; format: functional, organism-based
Summary of the method: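 Female Wistar fatty rats, 13 weeks old, fasted overnight and grouped by plasma glucose and body weight (n = 6). Oral vehicle (0.5% methylcellulose) or 0.03, 0.1, 0.3 and 1 mg/kg as free base of the monohydrate. Oral glucose 1 g/kg given 1 h later. Tail-vein blood taken at 0, 10, 30 and 60 min. Plasma glucose measured enzymatically and insulin by ELISA.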

Canis familiaris = species on record: Canis familiaris; conditions: Canis lupus familiaris; Plasma; 0.5 mg/kg

Sequence of Dipeptidyl peptidase 2 (Q9EPB1 whole entry): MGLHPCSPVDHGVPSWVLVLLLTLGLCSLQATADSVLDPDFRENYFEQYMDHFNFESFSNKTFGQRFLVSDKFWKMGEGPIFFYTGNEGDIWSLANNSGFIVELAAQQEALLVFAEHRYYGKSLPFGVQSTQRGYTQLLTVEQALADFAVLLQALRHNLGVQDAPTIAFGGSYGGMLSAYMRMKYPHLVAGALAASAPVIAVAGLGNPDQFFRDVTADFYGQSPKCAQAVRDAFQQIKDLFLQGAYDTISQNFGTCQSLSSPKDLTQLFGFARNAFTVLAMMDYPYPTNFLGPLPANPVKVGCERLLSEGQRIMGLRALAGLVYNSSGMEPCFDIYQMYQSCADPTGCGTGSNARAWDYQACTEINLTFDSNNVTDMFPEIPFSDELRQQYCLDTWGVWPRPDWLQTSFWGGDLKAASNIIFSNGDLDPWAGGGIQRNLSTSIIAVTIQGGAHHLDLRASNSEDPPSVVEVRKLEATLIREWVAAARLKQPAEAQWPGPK

## CCCCc1nc(C)c(C(=O)O)c(-c2ccc(C)cc2)c1CN
Dipeptidyl peptidase 2
  IC50: 11 µM

## CCCc1nc(CC(C)(C)C)c(CN)c(-c2ccc(C)cc2)c1C(=O)O
Dipeptidyl peptidase 2
  IC50: 2 µM

## Cc1ccc(-c2c(CC(=O)O)c(C)nc(CC(C)C)c2CN)cc1
Dipeptidyl peptidase 2
  IC50: 50 µM
Dipeptidyl peptidase 8
  IC50: > 30 µM
Dipeptidyl peptidase 9
  IC50: > 30 µM

## Cc1ccc(-c2c(CN)c(CC(C)(C)C)nc(Cc3ccccc3)c2C(=O)O)cc1
Dipeptidyl peptidase 2
  IC50: 0.25 µM

## Cc1ccc(-c2c(CN)c(CC(C)(C)C)nc(CC(C)C)c2C(=O)O)cc1
Dipeptidyl peptidase 2
  IC50: 1.5 µM

## Cc1ccc(-c2c(CN)c(CC(C)C)nc(C)c2C(=O)O)cc1
Dipeptidyl peptidase 2
  IC50: 5.6 µM

## CCc1nc(CC(C)(C)C)c(CN)c(-c2ccc(C)cc2)c1C(=O)O
Dipeptidyl peptidase 2
  IC50: 4 µM

## Cc1ccc(-c2c(CN)c(CC(C)(C)C)nc(C(C)C)c2C(=O)O)cc1
Dipeptidyl peptidase 2
  IC50: 1.6 µM

## Cc1ccc(-c2c(CCC(=O)O)c(C)nc(CC(C)C)c2CN)cc1
Dipeptidyl peptidase 2
  IC50: 1.1 µM
Dipeptidyl peptidase 8
  IC50: > 30 µM
Dipeptidyl peptidase 9
  IC50: > 30 µM

## CCc1nc(CC(C)(C)C)c(CN)c(-c2ccc(C)cc2)c1CC(=O)O.O
Dipeptidyl peptidase 2
  IC50: > 100 µM
Dipeptidyl peptidase 8
  IC50: > 100 µM
[1]
  half-life: 5.74 h
[2]
  half-life: 4.97 h
[3]
  bioavailability: 53.3%
[4]
  bioavailability: 88%
[5]
  remaining at 20 min, 1 µM: 100%
[6]
  remaining at 20 min, 1 µM: 96.8%
[7]
  remaining at 20 min, 1 µM: 100%
[8]
  solubility at 2 h: > 1 mg/mL
[9]
  solubility at 2 h: 0.93 mg/mL
Rattus norvegicus
  Activity: Dose-dependent effect
Canis familiaris
  inhibition: Active

## Cc1ccc(-c2c(CC(=O)O)c(C)nc(CC(C)(C)C)c2CN)cc1
Dipeptidyl peptidase 8
  IC50: > 100 µM
Dipeptidyl peptidase 9
  IC50: > 100 µM

## Cc1ccc(-c2c(CN)c(CC(C)(C)C)nc(C)c2C(=O)O)cc1
Dipeptidyl peptidase 2
  IC50: 10 µM
